Reference: PMC3483880 (Pure and applied chemistry. Chimie pure et appliquee, 2012)
≈ marks a conversion by molar mass, not a printed value. Entries after “also recorded” stand apart in the source; their conditions may differ. Like-named read-outs stand apart in the source and are kept apart here.

Legend:
human TopIB (hTopIB) = experiment: Inhibition of the relaxation activity of human TopIB; type: biochemical; settings: 3.125−100 μM acid 1, 30 min at 37°C
In short: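 Human TopIB relaxed supercoiled pHOT plasmid DNA alongside recombinant LdTopIB, with test compound at 3.125–100 µM and a DMSO vehicle lane. Reactions stopped with 1% SDS plus 6.1 µg proteinase K. Products resolved on agarose gel and stained with ethidium bromide. Supercoiled, nicked and relaxed topoisomer bands scored against a DNA-only lane (0.2 µg plasmid).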

[1] = molecular target: Leishmania DNA topoisomerase IB enzyme (LdTopIB) (Leishmania donovani, UniProt A0A3Q8IHS4+Q8WQM6); experiment: Inhibition of the relaxation activity of recombinant LdTopIB; type: biochemical; settings: plasmid DNA relaxation assay
In short: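 One unit of recombinant Leishmania donovani TopIB was incubated with negatively supercoiled pHOT plasmid DNA for 30 min at 37 °C, with test compound at 3.1–150 or 3.125–100 µM. A DMSO lane served as control. Reactions were stopped with 1% SDS plus 6.1 µg proteinase K. Products were separated on agarose gel and stained with ethidium bromide to score supercoiled, nicked and relaxed topoisomer bands.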

[2] = tested on: Leishmania donovani promastigotes; experiment: Antiprotozoal activity; type: cell-based; settings: for EC50: read-out: L. donovani promastigotes (EC50)
Murine macrophages = experiment: Toxicity towards murine macrophages; type: cell-based; settings: for IC50: read-out: Murine macrophages (IC50)
[3] = tested on: L. donovani promastigotes; settings: at 100 μg/mL; cited from earlier work
[4] = tested on: Leishmania donovani promastigotes; settings: earlier work; cited from earlier work
L. donovani = settings: cited from earlier work

SMILES | Effectiveness against L. donovani promastigotes (in words) [2] | EC50 [2] [µM] | IC50 (Murine macrophages) [µM] | Effect on motility of L. donovani promastigotes [3] | other results
CCCCCCCCCC/C=C\CCCC(OC)C(=O)O (racemic) [Acid 1, (±)-2-methoxy-6Z-heptadecenoic acid] | not effective against L. donovani promastigotes | 404 ± 11.9 | 484 ± 15.8 | – | Inhibition of hTopIB (in words) (human TopIB (hTopIB)): not effective against hTopIB; Inhibition of LdTopIB (in words) [1]: able to inhibit LdTopIB
CCCCCCCCCCC#CCCCC(OC)C(=O)O (racemic) [Acid 2, (±)-2-methoxy-6-heptadecynoic acid] | – | 74 ± 17.1 | > 700 | – | Inhibition of LdTopIB (in words) [1]: inhibit LdTopIB; Toxicity towards murine macrophages (in words) (Murine macrophages): did not display toxicity towards murine macrophages
CCCCCCCCCCCCCCCC(OC)C(=O)O (racemic) [Acid 3, (±)-2-methoxyheptadecanoic acid] | not effective at all against the parasite | > 1000 | > 1000 | – | Inhibition of LdTopIB (in words) [1]: did not inhibit LdTopIB; also recorded: do not inhibit the enzyme; also recorded: not inhibiting the enzyme
CCCCCCCCCCC#CCCCCC(=O)O [6-heptadecynoic, 6-heptadecynoic acid] | – | – | – | – | EC50 ([2]; Leishmania donovani): 25.1 ± 1.4 µM; Toxicity towards murine macrophages (in words) (Murine macrophages): considerable toxicity towards murine macrophages; IC50 (Murine macrophages; Mus musculus, Macrophage): 21.3 ± 0.9 µM
CCCCCCCCCC/C=C\CCCCC(=O)O [6Z-heptadecenoic, 6Z-heptadecenoic acid] | not effective against L. donovani promastigotes | > 100 | 44.4 ± 1.6 | – | –
CCCCCCCCCCCCCCCCOP(=O)([O-])OCC[N+](C)(C)C [miltefosine] | – | – | – | – | EC50 ([2]; Leishmania donovani): 0.8 ± 0.1 µM; IC50 (Murine macrophages; Mus musculus, Macrophage): 1.9 ± 0.4 µM
CCCCCCCCCC(=O)O [n-decanoic acid] | – | – | – | inhibited the motility | –
CCCCCCCCCCCC(=O)O [n-dodecanoic acid] | – | – | – | inhibited the motility | –
CCCCCCCCCCCCCCCCCCCC(=O)O [n-eicosanoic acid] | – | – | – | – | Effectiveness towards L. donovani promastigotes (in words) [4]: not effective at all
CCCCCCCCCCCCCCCCC(=O)O [n-heptadecanoic, n-heptadecanoic acid] | not effective at all against the parasite | > 100 | 52.6 ± 7.5 | – | Effectiveness towards L. donovani promastigotes (in words) [4]: not effective at all
CCCCCCCCCCCCCCCC(=O)O [n-hexadecanoic acid] | – | – | – | inhibited the motility | –
CCCCCCCCCCCCCCCCCC(=O)O [n-octadecanoic acid] | – | – | – | – | MIC against L. donovani (L. donovani): 1390 µM (≈ 395 µg/mL)
CCCCCCCC/C=C\CCCCCCCC(=O)O [oleic acid] | – | – | – | no effect | MIC against L. donovani (L. donovani): 90 µM (≈ 25.4 µg/mL)
